Assay [1] concerns the target T1, Histamine H4 receptor (Homo sapiens, UniProt Q9H3N8). Kind of assay: Histamine H4 receptor competition binding using [3H]Na-methylhistamine.
For assay [2], the target named is T1, Histamine H4 receptor. Kind of assay: Efficacy measured for human Histamine H4 receptor relative to histamine. In kind it is functional.
Assay [3] deals with T2, Histamine H3 receptor (Homo sapiens, UniProt Q9Y5N1). Kind of assay: Histamine H3 receptor competition binding using [3H]Na-methylhistamine.
Assay [4] addresses T2, Histamine H3 receptor. Kind of assay: Inhibition of the forskolin-stimulated cAMP production in SK-N-MC cells expressing human Histamine H3 receptor. In kind it is functional, cell-based. On the technique in general: cAMP levels reflect the balance of adenylyl cyclase and phosphodiesterase activity.
Assay [5] has as its target T2, Histamine H3 receptor. As to the kind of experiment: Efficacy measured for human Histamine H3 receptor relative to histamine. In kind it is functional.
In assay [6] the target is T1, Histamine H4 receptor. As to the kind of experiment: Inhibition of the forskolin-stimulated cAMP production in SK-N-MC cells expressing human Histamine H4 receptor. In kind it is functional, cell-based.
The target of assay [7] is T2, Histamine H3 receptor. Kind of assay: Compound was tested for H3 receptor competition binding using [3H]- Na-methylhistamine. In short, it runs like this:
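Homogenates of SK-N-MC cells stably expressing human H3 receptor, in 50 mM Na2HPO4 pH 7.4, incubated 1 h at 37 °C with 1.0 nM [3H]Nα-methylhistamine with or without competitor. Filtration through GF/C filters pretreated with 0.3% polyethylenimine, three washes with ice-cold 25 mM Tris-HCl, 145 mM NaCl pH 7.4, then scintillation counting.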

Assay [8] has as its target T2, Histamine H3 receptor. As to the kind of experiment: Inhibition of the forskolin-stimulated cAMP production in SK-N-MC cells expressing human Histamine H3 receptor; Not effective. In kind it is functional, cell-based.

pEC50, pKi: −log10 of the molar value. Activity calls are given as the source filed them. The calls are words filed in the database; no cut-off is given here.

The term pKi denotes the negative decadic logarithm of the Ki, by convention in mol/L. Lower therefore signals a high Ki. In general, pEC50 refers to the negative decadic logarithm of the EC50, by convention in mol/L. Low values mean a high EC50, high ones a low EC50.

T2 sequence (Q9Y5N1 whole entry): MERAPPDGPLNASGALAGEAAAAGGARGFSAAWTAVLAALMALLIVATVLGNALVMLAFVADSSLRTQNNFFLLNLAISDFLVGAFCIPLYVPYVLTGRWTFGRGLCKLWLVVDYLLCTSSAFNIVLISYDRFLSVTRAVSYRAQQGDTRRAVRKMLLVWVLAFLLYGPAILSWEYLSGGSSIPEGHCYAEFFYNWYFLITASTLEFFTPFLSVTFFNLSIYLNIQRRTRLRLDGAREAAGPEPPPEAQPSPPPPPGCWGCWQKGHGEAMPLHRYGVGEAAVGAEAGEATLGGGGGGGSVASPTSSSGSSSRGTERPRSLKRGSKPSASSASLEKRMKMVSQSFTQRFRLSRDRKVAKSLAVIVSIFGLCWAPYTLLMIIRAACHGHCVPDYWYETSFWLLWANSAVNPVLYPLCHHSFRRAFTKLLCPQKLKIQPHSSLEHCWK
T1 sequence (Q9H3N8 whole entry): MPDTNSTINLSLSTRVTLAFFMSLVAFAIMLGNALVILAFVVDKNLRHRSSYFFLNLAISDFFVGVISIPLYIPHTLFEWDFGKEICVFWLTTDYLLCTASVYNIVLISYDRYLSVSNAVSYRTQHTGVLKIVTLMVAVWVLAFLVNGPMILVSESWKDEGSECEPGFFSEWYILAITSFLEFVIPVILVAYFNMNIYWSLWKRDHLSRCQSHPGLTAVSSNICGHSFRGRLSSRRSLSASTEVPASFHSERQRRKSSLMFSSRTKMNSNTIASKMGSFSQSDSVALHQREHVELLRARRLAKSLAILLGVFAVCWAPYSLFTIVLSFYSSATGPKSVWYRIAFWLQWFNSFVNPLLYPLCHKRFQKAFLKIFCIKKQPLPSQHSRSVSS

In the case of `NC[C@@H]1CC[C@H](c2c[nH]cn2)O1` (single isomer, unassigned), the negative logarithm of the Ki (pKi) in assay [1] was 5.60; in assay [3] it was 5.69. Also, the Efficacy in assay [2] worked out at 0.88; in assay [5], 1.06. In addition, the pEC50 in assay [4] was 6.11; in assay [6], 5.26.
On to `c1ccc(COC[C@@H]2CC[C@H](c3c[nH]cn3)O2)cc1`, for which the pKi in assay [1] was 6.36; in assay [3], 6.48. Besides, the Efficacy in assay [2] was determined as 0.91; in assay [5], 1.06. Besides, the figures for the pEC50 in assay [4] and in assay [6] were 6.72 and 6.87, respectively.
For `C/N=C(\NC#N)NC[C@@H]1CC[C@H](c2c[nH]cn2)O1` (single isomer, unassigned), in assay [1], the pKi was 6.65. Moreover, the Efficacy in assay [2] stood at 1.01; in assay [5], 0.43. The pEC50 in assay [6] is 6.65.
Regarding `NC[C@H]1C=C[C@@H](c2c[nH]cn2)O1` (single isomer, unassigned), the pKi was 4.92 in assay [1] and 4.70 in assay [7]. Also, the Efficacy in assay [2] is 0.71. The pEC50 in assay [4] is under 4.00; in assay [6], 4.12.
On to `c1ccc(COC[C@H]2CC[C@H](c3c[nH]cn3)O2)cc1`, for which the pKi in assay [1] is 5.98; in assay [3], 6.61. Further, the results for the Efficacy in assay [2] and in assay [5] were 0.46 and 0.97, respectively. The pEC50 is 7.04 in assay [4] and 6.13 in assay [6].
As to `NC[C@@H]1CC[C@@H](c2c[nH]cn2)O1`, the figures for the pKi in assay [1] and in assay [3] were 4.89 and 6.66, respectively. Further, the Efficacy in assay [2] was determined as 0.6; in assay [5], 0.91. Further, the pEC50 in assay [4] was 6.98; in assay [6], 4.51.
`c1ccc(COC[C@H]2CC[C@@H](c3c[nH]cn3)O2)cc1`: the pKi in assay [1] was 4.87; in assay [3] it was 5.16. For the same molecule, the Efficacy is 0.82 in assay [2] and 0.86 in assay [5]. Also, the pEC50 in assay [4] is 5.01; in assay [6], 4.94.
As for `NC[C@H]1CC[C@@H](c2c[nH]cn2)O1` (single isomer, unassigned), the pKi in assay [1] was 5.19; in assay [3], 5.77. Also, the Efficacy in assay [2] was 1.02; in assay [5] it was 0.95. Further, the pEC50 in assay [4] is 6.09; in assay [6], 5.12.
For the molecule `NC[C@H]1CC[C@H](c2c[nH]cn2)O1` [IMIFURAMINE], the results for the pKi in assay [1] and in assay [3] were 6.05 and 6.64, respectively. In addition, the figures for the Efficacy in assay [2] and in assay [5] were 0.7 and 1.04, respectively. The pEC50 in assay [4] was 7.35; in assay [6], 5.70.
For `c1ccc(COC[C@@H]2CC[C@@H](c3c[nH]cn3)O2)cc1`, the pKi was 4.67 in assay [1] and 4.98 in assay [7]. The Efficacy in assay [2] turned out to be 0.49; in assay [5], 0.66. The values for the pEC50 in assay [4] and in assay [6] were 5.02 and 4.89, respectively.
On to `C/N=C(\NC#N)NC[C@H]1CC[C@H](c2c[nH]cn2)O1`, for which the pKi in assay [1] was 6.90. This molecule also had an Efficacy in assay [5] of 0.79. The molecule also showed a pEC50 in assay [6] of 7.11.
As for `C/N=C(\NC#N)NC[C@H]1CC[C@@H](c2c[nH]cn2)O1` (single isomer, unassigned), the results for the Efficacy in assay [2] and in assay [5] were 1.07 and under 0.1, respectively. In addition, in assay [8], the NE result is “inactive”.
On to `C/N=C(\NC#N)NC[C@@H]1CC[C@@H](c2c[nH]cn2)O1`, for which the pKi in assay [1] is 4.69. The Efficacy in assay [2] was 1.06. In addition, the pEC50 in assay [6] is 4.67.
With `NC[C@@H]1C=C[C@@H](c2c[nH]cn2)O1`, the negative-log Ki (pKi) is under 4.00 in assay [1] and 5.60 in assay [3]. The Efficacy in assay [2] was found to be 0.85; in assay [5], 0.75. Besides, the pEC50 in assay [4] was 5.55; in assay [6], 4.07.
On to `NC[C@H]1C=C[C@H](c2c[nH]cn2)O1`, for which the values for the negative-log Ki (pKi) in assay [1] and in assay [3] were 4.93 and 5.99, respectively. In addition, the Efficacy in assay [2] was determined as 0.76; in assay [5], 1. For the same molecule, the results for the pEC50 in assay [4] and in assay [6] were 6.57 and 4.62, respectively.
As to `NC[C@@H]1C=C[C@H](c2c[nH]cn2)O1` (single isomer, unassigned), the pKi in assay [1] was 4.66; in assay [3], 4.94. In addition, the Efficacy in assay [2] is 0.74; in assay [5], 0.93. Also, the pEC50 in assay [4] is 4.57; in assay [6], 4.39.

Values taken from ChEMBL document CHEMBL1145842, “A selective human H(4)-receptor agonist: (-)-2-cyano-1-methyl-3-[(2R,5R)-5- [1H-imidazol-4(5)-yl]tetrahydrofuran-2-y] methylguanidine” (J Med Chem, 2003).
